The text below walks through data of publication PMC7339641 (Molecular imaging and biology, 2018).

The test system of one data set is MDA-MB-453 cells. Nature of the data set: Fluorescent microscopy of peptide binding, MDA-MB-453. It counts as cell-based, human. Particulars: fixed cells, peptide 250 nM, 1 h room temperature, neutravidin-AlexaFluor488. The essentials:
(§1)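 Cells fixed in 10 % formalin and dried onto slides overnight. Rehydrated in TBS, then blocked with 2 % BSA in TBS for 1 h. Biotinylated test peptide at 250 nM in 0.1 % TBST for 1 h at room temperature, then 3× washes with 0.1 % TBST. Neutravidin-AlexaFluor488 for 1 h at room temperature. Mounted in DAPI-containing medium and imaged on an inverted microscope.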

A further data set relates to HCC-1954 cells. Nature of the data set: Fluorescent microscopy of peptide binding, HCC-1954. Particulars: fixed cells, peptide 250 nM, 1 h room temperature, neutravidin-AlexaFluor488. It counts as cell-based. In outline:
as §1

For the next data set, the system named is HER3. To be noted: human, in vivo; cited from earlier work.

As to `CC(C)C[C@@H]1NC(=O)[C@@H](NC(=O)CNC(=O)CNC(=O)CNC(=O)CCCC[C@@H]2SC[C@@H]3NC(=O)N[C@@H]32)CSSC[C@@H](C(=O)O)NC(=O)[C@H](CO)NC(=O)[C@H](CCCNC(=N)N)NC(=O)[C@H](Cc2ccccc2)NC(=O)[C@H](CCCCN)NC(=O)[C@H]([C@@H](C)O)NC(=O)[C@@H]2CCCN2C1=O` [biotinylated-HER3P1], the “binding by fluorescent microscopy, MDA-MB-453” value with MDA-MB-453 cells is “high binding”. Further, the “binding by fluorescent microscopy, HCC-1954” value with HCC-1954 cells is “almost no visualization”.
On to “^64Cu-labeled DOTA-conjugated patritumab: 64Cu-labeled DOTA conjugate of the anti-HER3 antibody patritumab”, for which the “specific accumulation measured by tumor-to-blood ratio” value with HER3 is given as “approximately 1”.
